Measurements from article PMC3791136 (Journal of the American Chemical Society, 2013).

System: A2780 cells
Assay: Cytotoxicity with ER stress inhibitor salubrinal
Format: cell-based
Settings: salubrinal 10 μM
In short: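 A2780 cells given the test compound alone or co-administered with salubrinal (10 μM, an ER stress inhibitor). IC50 values were compared with and without inhibitor, with cisplatin run alongside.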

## N.N.[Cl][Pt][Cl] [cisplatin]
  effect of salubrinal on toxicity: limited effect
